Most compounds without a hit are left out; they make up all but 3.9% or so of the library.
HTR2A ag – mouse HTR2A agonism via beta-arrestin recruitment; AID 624169; 360,000 compounds, 0.66% hits; activation, % at 7.6 µM; CHO-K1 mHTR2A beta-arrestin complementation, luminescence; percent of 30 µM serotonin response; P35363;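 active = activation above a run cutoff, the mean activation of all tested compounds plus 3 SD, cut at about 14% in these data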;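 note: 0% = plate median of compound wells and 100% = 30 µM serotonin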
M1 antag – antagonists of human M1 muscarinic receptor. P11229. 360,000 compounds, 1.3% hits. AID 588852. CHO-K1 hM1, Fluo-8 calcium fluorescence, ACh EC80 antagonist. inhibition, % at 3 µM;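 active = percent inhibition above its own plate's cutoff, namely the mean of that plate's compound wells plus 3 SD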;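 note: peak over basal fluorescence ratio during 140 s after agonist addition; 0% = ACh EC80 plus DMSO and 100% = DMSO alone without agonist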
TAAR1 agonist – human TAAR1 agonism. CHO RD-HGA16 TAAR1, Fluo-8 calcium fluorescence; vehicle wells 0%, saturating PEA agonist 100%. activation, % at 3 µM. 360,000 compounds, 0.99% hits. AID 624467;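 active = activation above the mean activation of all test compounds in the run plus 3 SD, cut at about 38% in these data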
Target sequence (Q96RJ0 whole entry, looked up): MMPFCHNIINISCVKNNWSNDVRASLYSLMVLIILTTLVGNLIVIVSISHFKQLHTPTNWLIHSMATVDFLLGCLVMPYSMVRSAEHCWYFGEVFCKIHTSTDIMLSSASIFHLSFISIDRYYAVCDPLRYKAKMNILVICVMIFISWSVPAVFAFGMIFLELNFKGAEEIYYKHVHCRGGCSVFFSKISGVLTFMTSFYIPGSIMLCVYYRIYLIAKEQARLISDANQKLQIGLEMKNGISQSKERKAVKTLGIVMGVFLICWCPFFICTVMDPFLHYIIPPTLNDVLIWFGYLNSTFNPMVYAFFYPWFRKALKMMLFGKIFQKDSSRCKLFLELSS
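Assay system – CHO-derived RD-HGA16 cells with stable Gα16 and human TAAR1 · Compound dosing – one-point dosing at 3 µM (nominal) · Incubation – 17-24 h seeding, 75 min 37 °C dye, 30 min RT · Measured by – kinetic Fluo-8 calcium fluorescence · Control set – DMSO vehicle as 0%, PEA at EC100 as 100% · Repeats – single well for each compound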
M1 ag – agonists of human M1 muscarinic receptor; P11229; CHO-K1 hM1, Fluo-8 calcium fluorescence, agonist mode; 0% DMSO, 100% acetylcholine EC100; activation, % at 3 µM; 360,000 compounds, 0.33% hits; AID 588814;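 active = activation above the run's mean compound activation plus 3 SD, cut at about 16% in these data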;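 note: peak over basal fluorescence ratio within a 140 s kinetic read after compound addition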
M1 PAM – positive allosteric modulators of human M1 muscarinic receptor; activation, % at 3 µM; P11229; CHO-K1 hM1, Fluo-8 calcium fluorescence, ACh EC20; 0% = ACh EC20, 100% = maximal ACh; AID 588819; 360,000 compounds, 0.088% hits; in the data active = activation above about 19%, passing the limit was not always enough
TAAR1 antag – human TAAR1 antagonism; Q96RJ0; CHO RD-HGA16 TAAR1, Fluo-8 calcium fluorescence, antagonist; inhibition, % at 3 µM; 360,000 compounds, 1.5% hits;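 active = inhibition above a per-plate cutoff, the mean inhibition of test compounds on that plate plus 3 SD, cut at about 49% in these data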;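 note: 0% = DMSO plus EC80 beta-PEA response and 100% = DMSO alone without agonist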
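Material: CHO RD-HGA16 cells bearing hTAAR1; compound dosing: one-point dosing, 3 µM nominal final; schedule: dye loading 75 min at 37 °C, then 30 min room temperature; measured by: calcium fluorescence with Fluo-8; control set: vehicle and agonist controls; replication: n of 1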
TAAR1 ag confirm – human TAAR1 agonism, confirmed | AID 651783 | CHO RD-HGA16 TAAR1, Fluo-8 calcium fluorescence; scaled: DMSO 0%, maximal phenethylamine 100% | 2,400 compounds, 82% hits | shares compounds with TAAR1 agonist | activation, % at 3 µM;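 active = activation above a cutoff set at the run's mean compound activation plus 3 SD, cut at about 39% in these data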
Ga16 ag counter – counter-screen for TAAR1 agonists: nonselective agonists in parental cells | shares compounds with TAAR1 agonist | AID 651787 | 2,400 compounds, 50% hits | activation, % at 3 µM | CHO-Ga16 parental, Fluo-8 calcium fluorescence; normalized to maximal ATP response, DMSO zero;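 active = activation above the run cutoff, the mean activation over all tested wells plus 3 SD, cut at about 12% in these data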;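 note: 0% = DMSO wells and 100% = maximal ATP response on the peak over basal ratio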
TAAR1 desensitize – human TAAR1 agonist that also desensitizes the receptor. AID 651951. inhibition, % at 3 µM. CHO RD-HGA16 hTAAR1, Fluo-8 calcium, beta-PEA response inhibition. shares compounds with TAAR1 agonist. 2,400 compounds, 46% hits;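 active = inhibition above the run cutoff, the mean inhibition of all test compounds plus 3 SD, cut at about 49% in these data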;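 note: beta-PEA stimulus applied at its EC80; loss of beta-PEA calcium signal after compound pretreatment read as receptor desensitization; 0% = DMSO with beta-PEA at EC80 and 100% = DMSO alone without agonist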
Ga16 antag count – nonselective Ga16 antagonist in TAAR1 agonist counter-screen; shares compounds with TAAR1 agonist; CHO-Ga16 ATP-induced calcium, Fluo-8 fluorescence; inhibition, % at 3 µM; 2,400 compounds, 39% hits;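 active = inhibition above the plate's mean compound inhibition plus 3 SD, computed per plate, cut at about 22% in these data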;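 note: 0% = EC80 ATP with DMSO and 100% = DMSO wells without ATP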
Starred values were filed as active, the others as inactive; . = no result shown; + = active, no number.

SMILES	HTR2A ag	M1 antag	TAAR1 agonist	M1 ag	M1 PAM	TAAR1 antag	TAAR1 ag confirm	Ga16 ag counter	TAAR1 desensitize	Ga16 antag count
Cc1cccc(OCCC(=O)NNC(=O)Cn2nc(C)cc2C)c1	0.9	-2.0	1.6	-1.0	3.0	-24.3	.	.	.	.
CCOC(=O)C1=C(N)Oc2cc(O)ccc2C1c1ccccc1 (configuration not stated)	-3.5	-9.8	1.0	1.5	4.3	-6.7	.	.	.	.
O=C(Nc1ccc(N2CCOCC2)cc1)c1ccncc1	2.5	-6.9	-1.7	-2.0	4.4	-30.6	.	.	.	.
CC#CC[N+](C)(C)CCCCCCCC	-1.4	19.9	-0.1	3.5	-6.1	-26.1	.	.	.	.
CCOC(=O)Cn1c(=O)oc2cc(S(=O)(=O)Nc3ccc(F)cc3)ccc21	4.3	-2.4	89.1*	30.6*	7.2	44.1	109.3*	69.1*	52.1*	32.1*
COc1cc(/C=C2\SC(=Nc3ccc(Cl)c(C(=O)O)c3)NC2=O)c(Br)c(Br)c1O	-2.2	19.3	98.1*	51.4*	-9.6	76.0*	49.1*	57.9*	57.0*	70.2*
CC1(C(=O)Nc2ccc3c(c2)OCO3)CCN1C(=O)C1CCCCC1 (configuration not stated)	5.0	4.0	-0.3	-2.8	0.1	-20.0	.	.	.	.
O=C1c2cc(O)c(O)cc2S(=O)(=O)C1c1ccccc1 (configuration not stated)	-2.0	-0.8	1.4	-4.4	7.9	-4.8	.	.	.	.
Nc1sc2c(c1C(=O)NCCc1ccccc1)CCCC2	-0.9	.	76.3*	.	.	63.7*	89.8*	2.2	78.5*	8.0
Cc1ccc(NC(=O)CN(c2ccc(Cl)cc2)S(=O)(=O)c2cc([N+](=O)[O-])ccc2Cl)c(C)c1	-1.9	5.6	0.6	-8.8	-9.8	-8.0	.	.	.	.
Clc1cccc2c3c([nH]c12)CCNC3	4.9	4.3	59.8*	-1.5	-0.1	40.6	87.0*	4.1	66.0*	0.8
Nc1nonc1-n1nnc(C(=O)N/N=C/c2cccc(F)c2)c1-c1ccccc1	-6.4	4.3	55.5*	2.6	-2.0	0.3	38.5*	18.5*	16.0	10.9
CC(=O)Nc1ccc2c(c1)Cc1cc(N3C(=O)C=CC3=O)ccc1-2	-5.8	8.4	58.9*	-6.7	-3.5	51.6*	34.0	29.0*	47.6	53.6*
O=C(O)CCCC(=O)N1N=C(c2ccccc2)CC1c1cccs1 (configuration not stated)	4.7	-4.5	-0.1	-1.6	2.1	12.3	.	.	.	.
CCN(Cc1ccc2c(c1)OCO2)C(=O)CSc1ncnc2sccc12	2.9	2.3	14.7	-3.3	-2.3	-4.9	.	.	.	.
CN1CCN(c2ccc([N+](=O)[O-])cc2NC(=O)c2cccs2)CC1	-10.2	-23.7	0.8	-5.8	14.4	-20.3	.	.	.	.
Cc1cc(C(=O)Nc2cccc(O)c2)c(C)o1	-0.9	-0.3	49.6*	-3.1	3.1	0.0	50.1*	16.6*	3.2	4.8

Assay outcomes from PubChem BioAssay.
